Converted amounts (≈) assume the structure as drawn.
How the values were obtained:
rhinovirus B14 = assay: Antiviral activity against human rhinovirus 14 using plaque reduction assay in HeLa cell lines; type: functional, organism-based, human rhinovirus type 14; conditions: Rhinovirus B
[1] = Antiviral activity against human rhinovirus 14 (HRV-14) using CPE/XTT assay in human tumor cell lines.; type: organism-based, human rhinovirus type 14; conditions: read-out: TC50 (the source's name)
How it was run: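 Cytopathic-effect assay run by an earlier published method, except that surviving host cells were quantified with XTT substrate instead of crystal violet staining.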

[2] = Oral plasma concentration in mice at 100 mg/kg dosage within 4-hr time frame.; type: ADME, organism-based; set-up: route oral, dose 100 mg/kg; conditions: mouse
[3] = Oral bioavailability in monkey; type: ADME, organism-based; conditions: primates, in vivo
Coxsackievirus [4] = assay: Antiviral activity against coxsackie virus A21M; type: functional, organism-based
Enterovirus C = assay: Antiviral activity against poliovirus 1; type: functional, organism-based
How it was run: (§1)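 HeLa monolayers in MEM with 5% FBS and 10 mM MgSO4, infected with virus for 1–2 h at room temperature. Overlay of 1.5% agarose mixed 1:1 with 2× MEM (2% FBS) holding graded compound concentrations, diluted in DMSO from a 20 mg/mL stock. Incubated at 37 °C until DMSO-control plaques reached optimal size. Formalin-fixed, crystal violet-stained, plaques counted in duplicate wells. IC50 by Reed–Muench.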

Coxsackievirus [5] = assay: Antiviral activity against coxsackie virus A21; type: functional, organism-based; how it was run: as §1
Human rhinovirus sp. [6] = assay: Antiviral activity against human rhinovirus 16; type: functional, organism-based
Human rhinovirus sp. [7] = assay: Antiviral activity against human rhinovirus 2; type: functional, organism-based
Human rhinovirus sp. [8] = assay: Antiviral activity against human rhinovirus 1A; type: functional, organism-based
Coxsackievirus [9] = assay: Antiviral activity against coxsackie virus B3; type: functional, organism-based; how it was run: as §1
HeLa = assay: Antiviral activity against poliovirus 1 using PV-1 plaque reduction assay in HeLa cell lines; type: functional, cell-based; conditions: Homo sapiens; how it was run: as §1

| SMILES | IC50 (rhinovirus B14) | CC50 [1] | Cmax [2] | bioavailability [3] | IC50 (Coxsackievirus [4]) | IC50 (Enterovirus C) | IC50 (Coxsackievirus [5]) | IC50 (Human rhinovirus sp. [6]) | IC50 (Human rhinovirus sp. [7]) | IC50 (Human rhinovirus sp. [8]) | IC50 (Coxsackievirus [9]) | IC50 (Coxsackievirus [4]; Coxsackievirus, read-out: IC50) | IC50 (HeLa) |
| --- | --- | --- | --- | --- | --- | --- | --- | --- | --- | --- | --- | --- | --- |
| CC(C)S(=O)(=O)n1c(N)nc2ccc(C(=O)c3cccc(F)c3)cc21 | 2.1 µg/mL (≈ 5.81 µM) | 15.9 µg/mL (≈ 44 µM) | – | – | – | – | – | – | – | – | – | – | – |
| C#C/C=C(\c1ccc(F)cc1)c1ccc2nc(N)n(S(=O)(=O)C(C)C)c2c1 | 0.13 µg/mL (≈ 0.339 µM) | 5.8 µg/mL (≈ 15.1 µM) | 9200 ng/mL | 23% | 0.062 µg/mL (≈ 0.162 µM) | 0.067 µg/mL (≈ 0.175 µM) | 0.1 µg/mL (≈ 0.261 µM) | 0.098 µg/mL (≈ 0.256 µM) | 0.091 µg/mL (≈ 0.237 µM) | 0.078 µg/mL (≈ 0.203 µM) | 0.095 µg/mL (≈ 0.248 µM) | – | – |
| C#C/C=C(\c1ccc(C)cc1)c1ccc2nc(N)n(S(=O)(=O)C(C)C)c2c1 | 0.075 µg/mL (≈ 0.198 µM) | 5.7 µg/mL (≈ 15 µM) | 610 ng/mL | – | – | – | – | – | – | – | – | – | – |
| C#C/C=C(\c1ccc(OC)cc1)c1ccc2nc(N)n(S(=O)(=O)C(C)C)c2c1 | 0.059 µg/mL (≈ 0.149 µM) | 5.2 µg/mL (≈ 13.1 µM) | – | – | – | 0.04 µg/mL (≈ 0.101 µM) | 0.047 µg/mL (≈ 0.119 µM) | 0.029 µg/mL (≈ 0.0733 µM) | 0.041 µg/mL (≈ 0.104 µM) | 0.03 µg/mL (≈ 0.0759 µM) | 0.055 µg/mL (≈ 0.139 µM) | 0.051 µg/mL (≈ 0.129 µM) | – |
| C#C/C=C(\c1cccc(F)c1)c1ccc2nc(N)n(S(=O)(=O)C(C)C)c2c1 | 0.06 µg/mL (≈ 0.156 µM) | 5.3 µg/mL (≈ 13.8 µM) | 12000 ng/mL | – | – | 0.037 µg/mL (≈ 0.0965 µM) | 0.085 µg/mL (≈ 0.222 µM) | 0.057 µg/mL (≈ 0.149 µM) | 0.069 µg/mL (≈ 0.18 µM) | 0.027 µg/mL (≈ 0.0704 µM) | 0.032 µg/mL (≈ 0.0835 µM) | 0.046 µg/mL (≈ 0.12 µM) | – |
| C#C/C=C(\c1ccc(F)c(F)c1)c1ccc2nc(N)n(S(=O)(=O)C(C)C)c2c1 | 0.19 µg/mL (≈ 0.473 µM) | 19 µg/mL (≈ 47.3 µM) | 2900 ng/mL | – | – | 0.082 µg/mL (≈ 0.204 µM) | 0.247 µg/mL (≈ 0.615 µM) | 0.55 µg/mL (≈ 1.37 µM) | 0.23 µg/mL (≈ 0.573 µM) | 0.12 µg/mL (≈ 0.299 µM) | 0.1 µg/mL (≈ 0.249 µM) | 0.22 µg/mL (≈ 0.548 µM) | – |
| C#C/C=C(/c1ccc2nc(N)n(S(=O)(=O)C(C)C)c2c1)c1ccccc1F | 0.092 µg/mL (≈ 0.24 µM) | 66 µg/mL (≈ 172 µM) | 9200 ng/mL | – | – | 0.045 µg/mL (≈ 0.117 µM) | 0.079 µg/mL (≈ 0.206 µM) | 0.07 µg/mL (≈ 0.183 µM) | 0.05 µg/mL (≈ 0.13 µM) | 0.035 µg/mL (≈ 0.0913 µM) | 0.05 µg/mL (≈ 0.13 µM) | 0.1 µg/mL (≈ 0.261 µM) | – |
| C#C/C=C(\c1cccc(C(F)(F)F)c1)c1ccc2nc(N)n(S(=O)(=O)C(C)C)c2c1 | 0.4 µg/mL (≈ 0.923 µM) | > 100 µg/mL | 4900 ng/mL | – | – | – | – | – | – | – | – | – | – |
| C#C/C=C(\c1ccccc1)c1ccc2nc(N)n(S(=O)(=O)C(C)C)c2c1 | 0.094 µg/mL (≈ 0.257 µM) | 11 µg/mL (≈ 30.1 µM) | – | – | – | 0.037 µg/mL (≈ 0.101 µM) | 0.037 µg/mL (≈ 0.101 µM) | 0.039 µg/mL (≈ 0.107 µM) | 0.065 µg/mL (≈ 0.178 µM) | 0.033 µg/mL (≈ 0.0903 µM) | 0.1 µg/mL (≈ 0.274 µM) | 0.089 µg/mL (≈ 0.244 µM) | – |
| C#C/C=C(\c1cccc(F)c1)c1ccc2nc(N)n(S(=O)(=O)N(C)C)c2c1 | 0.061 µg/mL (≈ 0.159 µM) | > 100 µg/mL | 8400 ng/mL | – | – | 0.047 µg/mL (≈ 0.122 µM) | 0.1 µg/mL (≈ 0.26 µM) | 0.04 µg/mL (≈ 0.104 µM) | 0.05 µg/mL (≈ 0.13 µM) | 0.053 µg/mL (≈ 0.138 µM) | 0.07 µg/mL (≈ 0.182 µM) | 0.09 µg/mL (≈ 0.234 µM) | – |
| C#C/C=C(\c1cc(F)cc(F)c1)c1ccc2nc(N)n(S(=O)(=O)C(C)C)c2c1 | 0.17 µg/mL (≈ 0.423 µM) | 32 µg/mL (≈ 79.7 µM) | 18000 ng/mL | – | – | 0.12 µg/mL (≈ 0.299 µM) | 0.19 µg/mL (≈ 0.473 µM) | 0.26 µg/mL (≈ 0.648 µM) | 0.18 µg/mL (≈ 0.448 µM) | 0.12 µg/mL (≈ 0.299 µM) | 0.14 µg/mL (≈ 0.349 µM) | 0.23 µg/mL (≈ 0.573 µM) | – |
| C#C/C=C(\c1cccc(Cl)c1)c1ccc2nc(N)n(S(=O)(=O)C(C)C)c2c1 | 0.21 µg/mL (≈ 0.525 µM) | 20 µg/mL (≈ 50 µM) | 18000 ng/mL | – | – | 0.15 µg/mL (≈ 0.375 µM) | 0.23 µg/mL (≈ 0.575 µM) | 0.19 µg/mL (≈ 0.475 µM) | 0.12 µg/mL (≈ 0.3 µM) | 0.13 µg/mL (≈ 0.325 µM) | 0.17 µg/mL (≈ 0.425 µM) | 0.18 µg/mL (≈ 0.45 µM) | – |
| C#C/C=C(\c1ccc(OC(F)(F)F)cc1)c1ccc2nc(N)n(S(=O)(=O)C(C)C)c2c1 | 0.55 µg/mL (≈ 1.22 µM) | 18 µg/mL (≈ 40 µM) | 2000 ng/mL | – | – | 0.27 µg/mL (≈ 0.601 µM) | 0.22 µg/mL (≈ 0.489 µM) | 0.22 µg/mL (≈ 0.489 µM) | 0.35 µg/mL (≈ 0.779 µM) | 0.26 µg/mL (≈ 0.578 µM) | 0.7 µg/mL (≈ 1.56 µM) | 0.5 µg/mL (≈ 1.11 µM) | – |
| C#C/C=C(\c1ccccc1)c1cc2c(cc1F)nc(N)n2S(=O)(=O)C(C)C | – | 13 µg/mL (≈ 33.9 µM) | 16000 ng/mL | 46% | – | – | – | – | – | – | – | – | 1.5 µg/mL (≈ 3.91 µM) |
| C#C/C=C(\c1ccccc1)c1ccc2nc(N)n(S(=O)(=O)C(C)C)c2c1F | 2.8 µg/mL (≈ 7.3 µM) | 57 µg/mL (≈ 149 µM) | 520 ng/mL | – | – | – | – | – | – | – | – | – | – |
| C#C/C=C(/c1ccc2nc(N)n(S(=O)(=O)C(C)C)c2c1)c1cc(F)ccc1F | 0.11 µg/mL (≈ 0.274 µM) | 63 µg/mL (≈ 157 µM) | 9300 ng/mL | – | – | 0.032 µg/mL (≈ 0.0797 µM) | 0.069 µg/mL (≈ 0.172 µM) | 0.099 µg/mL (≈ 0.247 µM) | 0.079 µg/mL (≈ 0.197 µM) | 0.096 µg/mL (≈ 0.239 µM) | 0.1 µg/mL (≈ 0.249 µM) | 0.1 µg/mL (≈ 0.249 µM) | – |
| C#C/C=C(\c1ccc(N(C)C)cc1)c1ccc2nc(N)n(S(=O)(=O)C(C)C)c2c1 | 0.117 µg/mL (≈ 0.286 µM) | 5.3 µg/mL (≈ 13 µM) | 210 ng/mL | – | – | 0.059 µg/mL (≈ 0.144 µM) | 0.14 µg/mL (≈ 0.343 µM) | 0.08 µg/mL (≈ 0.196 µM) | 0.06 µg/mL (≈ 0.147 µM) | 0.048 µg/mL (≈ 0.117 µM) | 0.06 µg/mL (≈ 0.147 µM) | 0.13 µg/mL (≈ 0.318 µM) | – |
| CC#C/C=C(\c1cccc(F)c1)c1ccc2nc(N)n(S(=O)(=O)C(C)C)c2c1 | 0.26 µg/mL (≈ 0.654 µM) | 3.1 µg/mL (≈ 7.8 µM) | 640 ng/mL | – | – | 0.12 µg/mL (≈ 0.302 µM) | 0.33 µg/mL (≈ 0.83 µM) | 0.09 µg/mL (≈ 0.226 µM) | 0.28 µg/mL (≈ 0.704 µM) | 0.14 µg/mL (≈ 0.352 µM) | 0.19 µg/mL (≈ 0.478 µM) | 0.36 µg/mL (≈ 0.906 µM) | – |
| CC(C)S(=O)(=O)n1c(N)nc2ccc(/C(=N/O)c3ccccc3)cc21 [ENVIROXIME] | – | – | 890 ng/mL | – | – | – | – | – | – | – | – | – | – |
| C/C=C(\c1ccccc1)c1ccc2nc(N)n(S(=O)(=O)C(C)C)c2c1 | – | – | 5100 ng/mL | – | – | – | – | – | – | – | – | – | – |
| C#C/C=C(\c1ccc(OC)c(F)c1)c1ccc2nc(N)n(S(=O)(=O)C(C)C)c2c1 | 0.061 µg/mL (≈ 0.148 µM) | 5.5 µg/mL (≈ 13.3 µM) | 9200 ng/mL | – | – | 0.016 µg/mL (≈ 0.0387 µM) | 0.032 µg/mL (≈ 0.0774 µM) | 0.06 µg/mL (≈ 0.145 µM) | 0.054 µg/mL (≈ 0.131 µM) | 0.049 µg/mL (≈ 0.119 µM) | 0.035 µg/mL (≈ 0.0846 µM) | 0.029 µg/mL (≈ 0.0701 µM) | – |
